Consider eight compounds from ChEMBL document CHEMBL2034971, “Appraisal of GABA and PABA as linker: design and synthesis of novel benzamide based histone deacetylase inhibitors” (Eur J Med Chem, 2012).

Assay [1] concerns the target T1, NAD-dependent protein deacetylase sirtuin-1 (Homo sapiens, UniProt Q96EB6).
T1 sequence (Q96EB6 whole entry): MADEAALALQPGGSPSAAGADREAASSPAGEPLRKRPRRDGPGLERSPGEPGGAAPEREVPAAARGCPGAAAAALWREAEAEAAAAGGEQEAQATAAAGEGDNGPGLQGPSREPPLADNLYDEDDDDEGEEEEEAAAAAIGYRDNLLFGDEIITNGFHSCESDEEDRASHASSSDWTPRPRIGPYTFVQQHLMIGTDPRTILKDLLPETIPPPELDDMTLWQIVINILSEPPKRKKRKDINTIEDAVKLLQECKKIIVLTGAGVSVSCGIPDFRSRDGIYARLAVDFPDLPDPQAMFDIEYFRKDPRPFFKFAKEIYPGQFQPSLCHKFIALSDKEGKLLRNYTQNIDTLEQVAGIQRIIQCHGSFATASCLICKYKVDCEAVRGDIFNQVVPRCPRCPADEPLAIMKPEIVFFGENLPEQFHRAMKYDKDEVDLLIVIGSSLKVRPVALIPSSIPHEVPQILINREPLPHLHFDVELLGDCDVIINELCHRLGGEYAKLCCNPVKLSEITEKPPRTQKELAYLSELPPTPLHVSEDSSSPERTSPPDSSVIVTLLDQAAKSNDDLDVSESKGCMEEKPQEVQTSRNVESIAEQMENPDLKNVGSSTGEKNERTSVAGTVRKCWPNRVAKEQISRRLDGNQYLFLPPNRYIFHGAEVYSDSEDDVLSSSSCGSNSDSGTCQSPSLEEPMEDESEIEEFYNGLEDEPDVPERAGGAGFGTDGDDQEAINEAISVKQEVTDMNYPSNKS
The assay can be described thus: Inhibition of SIRT1.

The next assay deals with HCT-116. Description: Growth inhibition of human HCT116 cells after 2 days by MTT assay. The class given is functional. Particulars: HCT-116, 48 h; for CC50: read-out: LC50 (the source's name). A general note: Formazan colour is commonly taken as a measure of viable cells.
A further assay relates to U-251. The assay can be described thus: Growth inhibition of human U251 cells after 2 days by MTT assay. The class given is functional. To be noted: U-251, 48 h.
Assay [2] can be described thus: Antitumor activity against mouse EAC cells allografted in Swiss albino mouse assessed as decrease in tumor cell at 1 mg/kg, ip administered from day 1 to day 7 every 24 hrs. To be noted: Ehrlich, route intraperitoneal. It is filed as functional. In short, it runs like this: (§1)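 EAC cells kept by intraperitoneal passage in Swiss albino mice (18-20 g, 10 weeks) every 10 days; 9-day-old cells in isotonic saline adjusted to 10×10^6 cells/mL, 0.1 mL per 10 g injected ip on day 0. Seven daily ip doses in PBS pH 7.2 (0.1 mL/10 g), days 1-7; vehicle control. Day 8 sacrifice after 6 h fast.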

Assay [3] in a line: Antitumor activity against mouse EAC cells allografted in Swiss albino mouse assessed as decrease in tumor weight at 1 mg/kg, ip administered from day 1 to day 7 every 24 hrs. The class given is functional. To be noted: Ehrlich, route intraperitoneal. In short, it runs like this:
as §1

A further assay has as its target Histone deacetylase 1 (Homo sapiens, UniProt Q13547). The assay can be described thus: Inhibition of HDAC1 using Fluor de Lys as substrate by fluorescence analysis.
A short description of assay [4]: Antitumor activity against mouse EAC cells allografted in Swiss albino mouse assessed as decrease in tumor weight at 0.2 mmol/kg, ip administered from day 1 to day 7 every 24 hrs. The class given is functional. Particulars: Ehrlich. A digest of the protocol:
as §1

Assay [5] in a line: Antitumor activity against mouse EAC cells allografted in Swiss albino mouse assessed as decrease in tumor cell at 0.2 mmol/kg, ip administered from day 1 to day 7 every 24 hrs. The class given is functional. To be noted: Ehrlich. In short, it runs like this:
as §1

Broadly, the IC50 is the point on the concentration scale where inhibition reaches its midpoint. The low end stands for inhibition by little substance, the high end for a need for much substance. In general, GI50 refers to the concentration at which growth is held to half of that of the control. A high value points to lower sensitivity of the cells. Usually TGI stands for the concentration giving total growth inhibition. As a reminder, the inhibition in vivo is the change of the read-out against control, counted positive when it falls.

Chain of Histone deacetylase 1 (Q13547 whole entry): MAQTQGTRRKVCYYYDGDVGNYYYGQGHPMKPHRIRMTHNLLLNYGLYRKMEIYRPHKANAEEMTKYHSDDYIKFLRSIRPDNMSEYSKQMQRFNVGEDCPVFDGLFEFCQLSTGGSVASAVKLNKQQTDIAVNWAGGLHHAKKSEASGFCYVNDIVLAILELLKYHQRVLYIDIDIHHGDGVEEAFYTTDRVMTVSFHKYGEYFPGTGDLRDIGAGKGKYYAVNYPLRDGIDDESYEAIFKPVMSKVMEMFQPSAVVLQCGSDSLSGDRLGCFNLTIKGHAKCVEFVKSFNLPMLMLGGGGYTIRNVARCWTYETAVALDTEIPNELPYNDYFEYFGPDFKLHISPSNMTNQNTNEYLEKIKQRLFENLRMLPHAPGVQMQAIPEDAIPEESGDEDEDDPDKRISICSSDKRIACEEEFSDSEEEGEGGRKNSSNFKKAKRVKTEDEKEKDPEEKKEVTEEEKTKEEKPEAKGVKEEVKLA

In turn, `Nc1ccccc1NC(=O)c1ccc(CNC(=O)OCc2cccnc2)cc1` [ENTINOSTAT] registered an IC50 in assay [1] greater than 100 µM. For the same compound, in the assay with HCT-116, the concentration for 50% growth inhibition (GI50) amounted to 0.6 µM, the concentration for total growth inhibition (TGI) is greater than 100 µM and the CC50 is greater than 100 µM. In the assay with U-251, this compound returned a 50% growth inhibitory concentration (GI50) of 6.5 µM and a TGI of 40 µM.
For the compound `CO[C@@]12[C@H](COC(N)=O)C3=C(C(=O)C(C)=C(N)C3=O)N1C[C@@H]1N[C@@H]12` [MITOMYCIN], the inhibition in vivo at 1 mg/kg in assay [2] and in assay [3] was 100% throughout.
For the compound `Cc1ccc(NC(=O)CNc2ccc(C(=O)Nc3ccccc3N)cc2)cc1`, the IC50 at Histone deacetylase 1 is 4.5 µM. In assay [4], the inhibition in vivo at 200 µmol/kg amounted to 43.3%. For the same compound, in the assay on HCT-116, halving of growth (GI50) required 12.6 µM, the TGI was greater than 100 µM and the CC50 was greater than 100 µM. Also, in assay [5], the inhibition in vivo at 200 µmol/kg was 25.2%. In the assay with U-251, this compound had a GI50 of 84 µM, an LC50 (concentration killing 50% of cells) greater than 100 µM and a TGI greater than 100 µM.
At Histone deacetylase 1, `COc1ccc(NC(=O)CNCCCC(=O)Nc2ccccc2N)cc1` had an IC50 of 3.6 µM. The inhibition in vivo at 200 µmol/kg in assay [4] is 63.8%. In addition, in the assay with HCT-116, growth was halved (GI50) at 8.6 µM, net growth stopped (TGI) at 44 µM and the CC50 is greater than 100 µM. The inhibition in vivo at 200 µmol/kg in assay [5] stood at 63.3%. In addition, in the assay with U-251, the concentration for 50% growth inhibition (GI50) was 34 µM, the LC50 (concentration killing 50% of cells) is greater than 100 µM and the total growth inhibition concentration (TGI) is greater than 100 µM.
Take `COc1ccc(NC(=O)CNc2ccc(C(=O)Nc3ccccc3N)cc2)cc1`: the half-maximal inhibitory concentration (IC50) against Histone deacetylase 1 was found to be 3.1 µM. Moreover, the inhibition in vivo at 200 µmol/kg in assay [4] was 66.6%. In the assay on HCT-116, the GI50 amounted to 7.5 µM, net growth stopped (TGI) at 38 µM and the CC50 is greater than 100 µM. The inhibition in vivo at 200 µmol/kg in assay [5] worked out at 62.3%. In the assay with U-251, this compound yielded a GI50 of 25.5 µM, an LC50 (concentration killing 50% of cells) greater than 100 µM and a concentration for total growth inhibition (TGI) greater than 100 µM.
Consider `Nc1ccccc1NC(=O)c1ccc(NCC(=O)Nc2cccc(Cl)c2)cc1`, for which the IC50 at Histone deacetylase 1 was 2.5 µM. In assay [4], the inhibition in vivo at 200 µmol/kg is 68.4%. Moreover, in the assay on HCT-116, growth was halved (GI50) at 11.5 µM, the concentration for total growth inhibition (TGI) was greater than 100 µM and the CC50 is greater than 100 µM. In addition, the inhibition in vivo at 200 µmol/kg in assay [5] stood at 51.7%. In the assay on U-251, this compound gave a GI50 of 15.4 µM, an LC50 (concentration killing 50% of cells) greater than 100 µM and a TGI of 88 µM.
On Histone deacetylase 1, `Nc1ccccc1NC(=O)c1ccc(NCC(=O)Nc2ccccc2)cc1` yielded a concentration for half-maximal inhibition (IC50) of 7.4 µM. Besides, the inhibition in vivo at 200 µmol/kg in assay [4] turned out to be 18.5%. Further, in the assay on HCT-116, the 50% growth inhibitory concentration (GI50) is 45.3 µM, the TGI is greater than 100 µM and the CC50 is greater than 100 µM. Also, the inhibition in vivo at 200 µmol/kg in assay [5] stood at 30.5%. In the assay on U-251, this compound came in with a concentration for 50% growth inhibition (GI50) of 65 µM, an LC50 (concentration killing 50% of cells) greater than 100 µM and a TGI greater than 100 µM.
In turn, `Nc1ccccc1NC(=O)CCCNCC(=O)Nc1ccc([N+](=O)[O-])cc1` came in with a half-maximal inhibitory concentration (IC50) against Histone deacetylase 1 of 0.9 µM. For the same compound, the inhibition in vivo at 200 µmol/kg in assay [4] stood at 78.5%. In the assay on HCT-116, the 50% growth inhibitory concentration (GI50) came to 0.6 µM, the concentration for total growth inhibition (TGI) stood at 8.5 µM and the CC50 is greater than 100 µM. Besides, the inhibition in vivo at 200 µmol/kg in assay [5] is 76.5%. In addition, in the assay on U-251, growth was halved (GI50) at 9.4 µM, the LC50 (concentration killing 50% of cells) is greater than 100 µM and net growth stopped (TGI) at 66 µM.
